According to ChEMBL document CHEMBL2424615, “Design, synthesis, and characterization of novel tetrahydropyran-based bacterial topoisomerase inhibitors with potent anti-gram-positive activity” (J Med Chem, 2013):

Key:
[1] = target: DNA gyrase subunit A (Staphylococcus aureus, UniProt P20831, D83N); assay: Inhibition of NXL-101-resistant Staphylococcus aureus DNA gyrase D83N mutant assessed as pBR322 supercoiling after 1 hr
[2] = test system: Escherichia coli; assay: Antibacterial activity against wild type Escherichia coli ATCC 25922 assessed as growth inhibition by broth microdilution method; format: functional
[3] = target: DNA gyrase subunit A (Staphylococcus aureus, UniProt P20831, S84L); assay: Inhibition of quinolone-resistant Staphylococcus aureus A-798 DNA gyrase S84L mutant assessed as pBR322 supercoiling after 1 hr
[4] = Inhibition of wild type Escherichia coli ATCC 25922 DNA topoisomerase-4 subunit 2ParC/2ParE assessed as pBR322 relaxation after 1 hr
[5] = test system: Pseudomonas aeruginosa; assay: Antibacterial activity against wild type Pseudomonas aeruginosa ATCC 27853 assessed as growth inhibition by broth microdilution method; format: functional
[6] = target: Topoisomerase IV (Staphylococcus aureus, UniProt P0C1S7+P0C1U9); assay: Inhibition of wild type Staphylococcus aureus ATCC 29213 topoisomerase-4 subunit 2GrlA/2GrlB assessed as pBR322 relaxation after 1 hr; format: protein-complex assay
[7] = test system: Enterococcus faecium; assay: Antibacterial activity against vancomycin-resistant Enterococcus faecium A-949 assessed as growth inhibition by broth microdilution method; format: functional
[8] = test system: Streptococcus pneumoniae; assay: Antibacterial activity against wild type Streptococcus pneumoniae ATCC 49619 assessed as growth inhibition by broth microdilution method; format: functional
[9] = test system: Staphylococcus aureus; assay: Antibacterial activity against methicillin and quinolone-resistant Staphylococcus aureus A-798 assessed as growth inhibition by broth microdilution method; format: functional
[10] = test system: Staphylococcus aureus; assay: Antibacterial activity against wild type Staphylococcus aureus ATCC 29213 assessed as growth inhibition by broth microdilution method; format: functional
[11] = test system: Staphylococcus aureus; assay: Antibacterial activity against NXL-101-resistant Staphylococcus aureus harboring DNA gyrase D83N mutant assessed as growth inhibition by broth microdilution method; format: functional
[12] = target: DNA gyrase (Staphylococcus aureus, UniProt P0A0K8+P20831); assay: Inhibition of wild type Staphylococcus aureus DNA gyrase subunit 2GyrA/2GyrB assessed as pBR322 supercoiling after 1 hr; format: protein-complex assay
[13] = test system: Rattus norvegicus; assay: Unbound clearance in Wistar rat at 0.5 mg/kg, iv and 1 mg/kg, po; format: ADME, organism-based; conditions: in vivo
How it was run: (§1)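 Male Wistar rats (n = 3) dosed by iv bolus (0.5 or 1 mg/kg) or orally (1 or 10 mg/kg); iv vehicles included pH 4.5 aqueous solution, 5% DMSO in water, or 10% PG/10% PEG400 in water pH 7; oral as pH 5.6 aqueous suspension or microsuspension in 7.5% modified gelatin. Blood sampled by preimplanted catheter over 24 h; plasma by LC-MS/MS, LOQ 1.5 ng/mL.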

[14] = AUC in Wistar rat at 1 mg/kg, po; format: ADME, organism-based; set-up: dose 1 mg/kg, route oral; conditions: plasma; how it was run: as §1
[15] = test system: Staphylococcus aureus; assay: Antibacterial activity against methicillin-resistant Staphylococcus aureus clinical isolate assessed as growth inhibition by broth microdilution method; format: functional
[16] = Oral bioavailability in Wistar rat at 1 mg/kg; format: ADME, organism-based; conditions: in vivo; how it was run: as §1
[17] = test system: Enterococcus faecalis; assay: Antibacterial activity against Enterococcus faecalis clinical isolate assessed as growth inhibition by broth microdilution method; format: functional
[18] = Intrinsic clearance in rat liver microsomes at 1 uM; format: ADME, Microsome; conditions: read-out: CLH
[19] = Inhibition of wild type Escherichia coli ATCC 25922 DNA gyrase subunit 2GyrA/2GyrB assessed as pBR322 supercoiling after 1 hr
[20] = target: hERG (KCNH2) (Homo sapiens, UniProt Q12809); assay: Inhibition of human ERG expressed in CHO cells at 10 uM after 3 mins by patch clamp assay relative to control; format: cell-based; conditions: CHO cells that express human ERG
Chain of hERG (KCNH2) (Q12809 whole entry): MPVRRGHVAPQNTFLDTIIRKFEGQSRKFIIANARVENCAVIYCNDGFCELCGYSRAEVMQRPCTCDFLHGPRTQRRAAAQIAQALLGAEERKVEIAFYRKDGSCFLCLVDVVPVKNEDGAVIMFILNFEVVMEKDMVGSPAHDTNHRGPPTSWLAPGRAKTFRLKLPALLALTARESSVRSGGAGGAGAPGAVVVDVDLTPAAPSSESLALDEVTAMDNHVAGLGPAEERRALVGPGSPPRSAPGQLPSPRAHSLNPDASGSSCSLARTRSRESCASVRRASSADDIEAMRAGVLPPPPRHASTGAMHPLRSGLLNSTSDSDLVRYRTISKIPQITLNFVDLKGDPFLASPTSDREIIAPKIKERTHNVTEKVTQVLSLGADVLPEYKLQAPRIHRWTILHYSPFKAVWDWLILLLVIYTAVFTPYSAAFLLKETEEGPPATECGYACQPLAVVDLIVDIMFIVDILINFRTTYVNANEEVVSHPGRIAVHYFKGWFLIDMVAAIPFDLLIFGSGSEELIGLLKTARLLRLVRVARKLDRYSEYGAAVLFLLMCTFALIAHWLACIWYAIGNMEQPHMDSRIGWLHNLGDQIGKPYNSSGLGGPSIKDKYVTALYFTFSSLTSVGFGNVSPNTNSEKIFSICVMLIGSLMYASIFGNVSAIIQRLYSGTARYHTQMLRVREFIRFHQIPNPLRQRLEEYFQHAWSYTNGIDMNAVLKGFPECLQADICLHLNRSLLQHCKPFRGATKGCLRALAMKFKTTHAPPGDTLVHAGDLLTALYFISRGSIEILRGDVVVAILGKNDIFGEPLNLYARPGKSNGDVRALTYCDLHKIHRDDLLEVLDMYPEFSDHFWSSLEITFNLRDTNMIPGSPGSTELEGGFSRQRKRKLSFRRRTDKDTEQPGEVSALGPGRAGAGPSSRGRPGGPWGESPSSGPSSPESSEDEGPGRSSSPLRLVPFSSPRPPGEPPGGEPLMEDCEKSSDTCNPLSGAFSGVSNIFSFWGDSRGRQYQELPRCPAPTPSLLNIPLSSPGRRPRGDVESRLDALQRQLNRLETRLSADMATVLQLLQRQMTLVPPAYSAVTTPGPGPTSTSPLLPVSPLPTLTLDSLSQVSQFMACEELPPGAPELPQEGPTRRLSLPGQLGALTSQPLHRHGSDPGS

[21] = test system: Staphylococcus aureus; assay: Antistaphylococcal activity against Staphylococcus aureus DSM 11823 in neutropenic NMRI mouse thigh infection model assessed as reduction of log10cfu in thigh at 40 mg/kg, sc measured after 6 hrs; format: functional; conditions: route subcutaneous
How it was run: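 Mice made neutropenic with ip cyclophosphamide, 150 mg/kg on day -4 and 100 mg/kg on day -1. Log-phase S. aureus (A580 0.3-0.9), 0.05 ml inoculum given im into both thighs 2 h before sc dosing in 5% mannitol in water at 10 ml/kg. Thighs homogenized, serially diluted and plated for CFU 6 h post infection.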

[22] = test system: Streptococcus pyogenes; assay: Antibacterial activity against Streptococcus pyogenes clinical isolate assessed as growth inhibition by broth microdilution method; format: functional
[23] = Intrinsic clearance in human liver microsomes at 1 uM; format: ADME, Microsome; conditions: read-out: CLH
[24] = test system: Staphylococcus aureus; assay: Antibacterial activity against fluoroquinolone-resistant Staphylococcus aureus clinical isolate assessed as growth inhibition by broth microdilution method; format: functional
[25] = test system: Staphylococcus aureus; assay: Antibacterial activity against NXL-101-resistant Staphylococcus aureus A-234 harboring DNA gyrase subunit A D83N mutant assessed as growth inhibition by broth microdilution method; format: functional
[26] = Volume of distribution at steady state in Wistar rat at 0.5 mg/kg, iv and 1 mg/kg, po; format: ADME, organism-based; conditions: in vivo, read-out: Vdss; how it was run: as §1
[27] = test system: Streptococcus agalactiae; assay: Antibacterial activity against Streptococcus agalactiae clinical isolate assessed as growth inhibition by broth microdilution method; format: functional
[28] = Intrinsic clearance in mouse liver microsomes at 1 uM; format: ADME, Microsome; conditions: read-out: CLH
[29] = test system: Moraxella catarrhalis; assay: Antibacterial activity against Moraxella catarrhalis clinical isolate assessed as growth inhibition by broth microdilution method; format: functional
[30] = test system: Streptococcus pneumoniae; assay: Antibacterial activity against Streptococcus pneumoniae clinical isolate assessed as growth inhibition by broth microdilution method; format: functional
[31] = test system: Staphylococcus epidermidis; assay: Antibacterial activity against Staphylococcus epidermidis clinical isolate assessed as growth inhibition by broth microdilution method; format: functional
[32] = test system: Haemophilus influenzae; assay: Antibacterial activity against Haemophilus influenzae clinical isolate assessed as growth inhibition by broth microdilution method; format: functional
[33] = Half life in Wistar rat at 0.5 mg/kg, iv and 1 mg/kg, po; format: ADME, organism-based; conditions: in vivo; how it was run: as §1
[34] = test system: Staphylococcus aureus; assay: Spontaneous resistance frequency for Staphylococcus aureus ATCC 25923 at 4 times MIC to 16 times MIC after 48 hrs relative to NXL-101; format: functional
How it was run: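 Incubated 48 h at 37 °C. Frequency calculated as resistant colonies divided by viable bacteria plated, with the viable count taken on drug-free agar.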

[35] = test system: Staphylococcus aureus; assay: Antistaphylococcal activity against Staphylococcus aureus DSM 11823 assessed as growth inhibition by broth microdilution method; format: functional
[36] = Clearance in Wistar rat at 0.5 mg/kg, iv; format: ADME, organism-based; set-up: dose 0.5 mg/kg, route intravenous; conditions: in vivo; how it was run: as §1
[37] = test system: Enterococcus faecium; assay: Antibacterial activity against vancomycin-resistant Enterococcus faecium clinical isolate assessed as growth inhibition by broth microdilution method; format: functional
[38] = Fraction unbound in Wistar rat plasma at 0.5 mg/kg, iv and 1 mg/kg, po; format: ADME, organism-based
[39] = AUC in Wistar rat at 0.5 mg/kg, iv; format: ADME, organism-based; set-up: dose 0.5 mg/kg, route intravenous; conditions: plasma; how it was run: as §1

SMILES: O=c1ccc2ccc(F)c3c2n1CC3CN1CCC(NCc2cc3c(cn2)OCCO3)CC1 (centres undefined)
- IC50 [1]: 2 µM
- MIC [2]: 1 µg/mL
- IC50 [3]: 30 nM
- IC50 [4]: 500 nM
- MIC [5]: > 8 µg/mL
- IC50 [6]: 2000 nM
- MIC [7]: 0.06 µg/mL
- MIC [8]: 0.015 µg/mL
- MIC [9]: 0.015 µg/mL
- MIC [10]: 0.015 µg/mL
- MIC [11]: 1 µg/mL
- IC50 [12]: 125 nM

SMILES: COc1ccc2ncc(F)c([C@@H](O)[C@H](O)[C@@H]3CC[C@@H](NCc4cc5c(cn4)OCCS5)CO3)c2n1
- MIC [2]: 8 µg/mL
- CL free [13]: 512 mL/min/kg
- AUC [14]: 776 ng·h/mL
- IC50 [4]: 125 nM
- MIC50 [15]: ≤ 0.015 µg/mL
- MIC90 [15]: 0.03 µg/mL
- bioavailability [16]: 41%
- MIC50 [17]: 0.5 µg/mL
- MIC90 [17]: 0.5 µg/mL
- microsomal CLint at 1 µM [18]: 344 µL/min/mg
- IC50 [19]: 8 µM
- MIC [5]: > 8 µg/mL
- inhibition at 0.05 h, 10 µM [20]: 19%
- log10cfu [21]: 1
- MIC50 [22]: 0.03 µg/mL
- MIC90 [22]: 0.06 µg/mL
- microsomal CLint at 1 µM [23]: 30 µL/min/mg
- MIC50 [24]: ≤ 0.015 µg/mL
- MIC90 [24]: 0.03 µg/mL
- MIC [25]: 2 µg/mL
- Vd [26]: 1 L/kg
- IC50 [6]: 8000 nM
- MIC [8]: ≤ 0.015 µg/mL
- MIC50 [27]: 0.25 µg/mL
- MIC90 [27]: 0.5 µg/mL
- microsomal CLint at 1 µM [28]: 291 µL/min/mg
- MIC50 [29]: 0.03 µg/mL
- MIC90 [29]: 0.125 µg/mL
- MIC50 [30]: 0.06 µg/mL
- MIC90 [30]: 0.125 µg/mL
- MIC [10]: ≤ 0.015 µg/mL
- MIC50 [31]: 0.06 µg/mL
- MIC90 [31]: 0.25 µg/mL
- MIC50 [32]: 0.5 µg/mL
- MIC90 [32]: 4 µg/mL
- half-life [33]: 180 min
- fold change (FC) [34]: 10
- MIC [35]: 0.06 µg/mL
- IC50 [12]: 30 nM
- clearance [36]: 8.7 mL/min/kg
- MIC50 [37]: 0.25 µg/mL
- MIC90 [37]: 1 µg/mL
- fraction unbound [38]: 0.017
- AUC [39]: 959 ng·h/mL

SMILES: COc1ccc2ncc(F)c([C@@H](O)[C@H](O)[C@@H]3CC[C@@H](NCc4ccc5c(n4)NC(=O)CS5)CO3)c2n1
- MIC [2]: 1 µg/mL
- IC50 [4]: 30 nM
- IC50 [19]: 0.5 µM
- MIC [5]: > 8 µg/mL
- inhibition at 0.05 h, 10 µM [20]: 54%
- MIC [25]: 0.25 µg/mL
- IC50 [6]: 500 nM
- MIC [8]: 0.06 µg/mL
- MIC [10]: 0.03 µg/mL
- fold change (FC) [34]: 10
- IC50 [12]: 30 nM

SMILES: COc1ccc2nccc(NC(=O)[C@H]3CC[C@H](NCc4ccc5c(n4)NC(=O)CS5)CC3)c2n1
- IC50 [1]: 8 µM
- MIC [2]: 0.25 µg/mL
- IC50 [3]: 8 nM
- IC50 [4]: 8 nM
- MIC [5]: 8 µg/mL
- IC50 [6]: 125 nM
- MIC [7]: 0.063 µg/mL
- MIC [8]: 0.063 µg/mL
- MIC [9]: 0.015 µg/mL
- MIC [10]: 0.015 µg/mL
- MIC [11]: 0.25 µg/mL
- IC50 [12]: 30 nM

SMILES: COc1ccc2nccc([C@@H](O)[C@H](O)[C@H]3CC[C@H](NCc4ccc5c(n4)NC(=O)CS5)CO3)c2n1
- MIC [2]: 4 µg/mL
- IC50 [4]: 125 nM
- IC50 [19]: 8 µM
- MIC [5]: > 8 µg/mL
- inhibition at 0.05 h, 10 µM [20]: 45%
- MIC [25]: > 8 µg/mL
- IC50 [6]: > 8000 nM
- MIC [8]: 0.5 µg/mL
- MIC [10]: 0.5 µg/mL
- IC50 [12]: 125 nM
